# Assay results as given in the EternaBench riboswitch data.
# Test system: MS2 coat protein
# Assay: apparent Kd, MS2 coat protein; higher = weaker binding; RNA-MaP array; FMN 200 µM where present
# Method in brief: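 Green signal was scaled to red-channel RNA signal and control-cluster median Fmax, and the apparent Kd was taken as the median of filtered per-cluster binding-curve fits. The binding series used SNAP-549-labelled MS2 coat protein from 0.7 or 1.5 nM, doubling to 3 µM, on designs transcribed by stalled E. coli RNA polymerase on Illumina sequencing-chip clusters. Each series ran without and then with constant ligand in 100 mM Tris-HCl pH 7.5, 80 mM KCl, 4 mM MgCl2, BSA, DTT, yeast tRNA and Tween-20.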
# [1] = designed as: OFF switch for flavin mononucleotide, no ligand
# [2] = ligand present: flavin mononucleotide, designed as: OFF switch for flavin mononucleotide
# [3] = ligand present: flavin mononucleotide, designed as: ON switch for flavin mononucleotide
# [4] = designed as: ON switch for flavin mononucleotide, no ligand
sequence,measurement,setting,value
UUUUAGCAGUCAGGAUAUGCAACGCACAACGACGCAGAAGGGACAUGAGGAUCACCCAUGUUAUGGUUCUGGUACUAUGACGUU,apparent Kd,[1],18.1 nM
same,apparent Kd,[2],24.6 nM
ACUUAAAUACCCAAAAGUCGGGCGGAGGAUAUGGAGCUUCCACCACAUGAGGAUCACCCAUGUCUUCAGAAGGCCGCCCUUGGA,apparent Kd,[3],11.2 nM
GAUUGACAUGAGGAUCACCCAUGUGAGGAUAUCGGCUGGACCGUGUUGGCUUGCCUUUCGAGAAGGCGCAUAGG,apparent Kd,[1],37.7 nM
same,apparent Kd,[2],42 nM
ACCGGGUACACAGGAUAUCACGUCCUGACAUGAGGAUCACCCAUGUCGGUCUGAGAAGGGUGGUCCCGCAGCCGACUGUGAUGG,apparent Kd,[4],254 nM
same,apparent Kd,[3],27.3 nM
CUUUUGUGAGGAUAUUAGUAGUUAAUAAAUAAAAUUACUACUGAGAAGGCACAUGAGGAUCACCCAUGUUCCUC,apparent Kd,[1],31.5 nM
same,apparent Kd,[2],226 nM
CGUCCACAUGAGGAUCACCCAUGUGAGGAUAUCGAUGUCCCAGGGCGGGUGCGGGACUCGAGAAGGCGCUAGGU,apparent Kd,[1],23.3 nM
same,apparent Kd,[2],29 nM
GUAAAUCAUGUAGGAUAUGCAUGGCGAAGCUACGCAGAAGGACAUGAGGAUCACCCAUGUGCUAGCUACCGAGUUCGGUGGCAA,apparent Kd,[1],77.1 nM
same,apparent Kd,[2],354 nM
UUAAUAAUACAAGGAUAUCUAUUGUUCUUUCGACAUACAUGAGGAUCACCCAUGUUAAUAUAUAUAGAGAAGGUGUAUUUUCAG,apparent Kd,[4],28 nM
same,apparent Kd,[3],24.5 nM
GUCAGCUCGUGAGGAUAUACAUGUGCUGGAAACAGCACUAUUGUGUUCACAUGAGGAUCACCCAUGUAGAAGGCACGAGCUGAU,apparent Kd,[1],18.2 nM
same,apparent Kd,[2],85.6 nM
CUUUUGUGAGGAUAUUCGUAGUAGGGUCAUGGCACUAUUAUGAAGAAGGCACAUGAGGAUCACCCAUGUACCUU,apparent Kd,[1],15.3 nM
same,apparent Kd,[2],26.8 nM
CCUUUGUCAGGAUAUCAGAACGCGCUCGUAGGGAGCGCGAAUGAGAAGGGACAUGAGGAUCACCCAUGUAAAGA,apparent Kd,[1],94.7 nM
same,apparent Kd,[2],492 nM
AAUAUAGAGCUGGAAUAAAACCUCACAUGAGGAUCACCCAUGUAGGAUAUCAGCACGAUAAGUGCUGAGAAGGACAUCCAGCUC,apparent Kd,[1],15.6 nM
same,apparent Kd,[2],17.9 nM
UUAAUUAACAAGAAGGCUUACAUGAGGAUCACCCAUGUUGUACAUGGAUAAAGAGGAUAUUGCUAAUAAUUAUUUAUCUUAAUU,apparent Kd,[1],61.5 nM
same,apparent Kd,[2],37.3 nM
GCGAUGUUAGGAUAUACAUGAGGAUCACCCAUGUUCAGACUGAGCCUAGAGCGUCUAUGUAGAAGGGACUCGCA,apparent Kd,[1],27.2 nM
same,apparent Kd,[2],43.1 nM
GGGUACAUCGGAGGAUAUCAUAUAAAUACAUGAGGAUCACCCAUGUCGAUGGAGACAUCGGAGAUUGAGAAGGCCGAUGUACCG,apparent Kd,[4],8.43 nM
same,apparent Kd,[3],5.54 nM
UUUAUAAAUUAGAAGGCGAGAUGAAUUACAAUAGACAUGAGGAUCACCCAUGUGUACCCAUGUCUUGAGGAUAUAGUCAUAUAU,apparent Kd,[4],132 nM
same,apparent Kd,[3],48 nM
UGCGCCUGCGAGAAGGCACAGAUCCAGCUCUUGACAUGAGGAUCACCCAUGUGAGGAUAUCGCAGGCGCGAAUUGGGACAAUCU,apparent Kd,[1],12.8 nM
same,apparent Kd,[2],74.1 nM
UGGUACUAGGGAGGAUAUGGGAAGACACAUGAGGAUCACCCAUGUUUAAGAAUGCCGAGAGGCAACUAGAAGGCCCUAGUACCU,apparent Kd,[4],71.9 nM
same,apparent Kd,[3],7.95 nM
UGUGCAGAAGGAUAUGCGUAAUGGCCGUGAGGCCUAGAUCUACAUGAGGAUCACCCAUGUAGAAGGUCUGUACU,apparent Kd,[1],16.6 nM
same,apparent Kd,[2],16.4 nM
GAUAGAGAGCAGGAUAUCUUGGGUAAGUAUCGUAGAGAAGGGCUCACAUGAGGAUCACCCAUGUGGUCCUAGAU,apparent Kd,[1],12.7 nM
same,apparent Kd,[2],29.5 nM
ACAUGAGGAUCACCCAUGUUAUCCGGGACUUCAAUUAUUUCUAGAAGGCUGUUUACUUGUUAGUCAGAGGAUAUAGAAUUAAAU,apparent Kd,[1],10.7 nM
same,apparent Kd,[2],12.5 nM
GGAAAUCGUGUAGGAUAUGCAUGGCGAAGCUACGCAGAAGGACAUGAGGAUCACCCAUGUUAUAGCGUCCGAGAAAGGAUGCAA,apparent Kd,[1],11 nM
same,apparent Kd,[2],67.4 nM
CGUCAGUGAGGAUAUGGUGUCGUUUACAUGAGGAUCACCCAUGUUUCAUGGGACUAGAGACUAGAAGGUACUGACG,apparent Kd,[1],97.4 nM
same,apparent Kd,[2],266 nM
GUACAUACAAAGUUACAUGAGGAUCACCCAUGUUUAUUGGGAAGAAGGGUAACAUUAUUAAAUAUAUAGGAUAUUUCACAAUUG,apparent Kd,[4],546 nM
same,apparent Kd,[3],283 nM
CUAUGAACGAUAGGAUAUACUGAGGUUGAGUGGGUAGAAGGAUCGAUAGUGGAGAAGACAUGAGGAUCACCCAUGUUAUGGAUU,apparent Kd,[4],552 nM
same,apparent Kd,[3],170 nM
ACGACGAAAGUCGAACGAUGUAGCAGAAGGACAUGAGGAUCACCCAUGUCAGCUGUAACAGCCAUGUAGGAUAUGCUACAUCGA,apparent Kd,[1],4.35 nM
same,apparent Kd,[2],5.67 nM
ACAAAACAUGAGGAUCACCCAUGUGAGGAUAUGCGAAACAAACAAACAAACAAACAAAGCAGAAGGCACAACAA,apparent Kd,[1],22.7 nM
same,apparent Kd,[2],37.1 nM
UGAGCCUCGUGAGGAUAUACAUGAGGAUCACCCAUGUAAUAAAGUGAGCGGAGGAAACUCCGAAUGUAGAAGGCACGAGGCUCA,apparent Kd,[1],26 nM
same,apparent Kd,[2],186 nM
AGUCAUACAGGAUAUACAUGAGGAUCACCCAUGUAAAUCCUAAAUGGGUGAUCCUCAUGUAGAAGGGUAUGACA,apparent Kd,[1],20.7 nM
same,apparent Kd,[2],17.1 nM
AAGAAGGCAGGAUAUACAAAAUAAAAGAAAAGAAAGAAAGAACAUGAGGAUCACCCAUGUAGAAGGGUCAAGAA,apparent Kd,[1],59.3 nM
same,apparent Kd,[2],66.1 nM
AGAUGACAAAGUCAUCUCUGGCAGACAUGAGGAUCACCCAUGUAGGAUAUACUACUCAAAGAGUAGUAGAAGGACAUGUGUCUU,apparent Kd,[1],35.9 nM
same,apparent Kd,[2],99.4 nM
ACAUGAGGAUCACCCAUGUUACGAACAUGAGGAUCACCCAUGUAGGAUAUGCUACUCAAAGAGUAGCAGAAGGACAUGUGCCUU,apparent Kd,[1],1090 nM
same,apparent Kd,[2],559 nM
AUUAUGUUAGGAUAUGCUUAUGGUGGAUAGUCCAGUGUGGUGCAGAAGGGACAUGAGGAUCACCCAUGUGCUGA,apparent Kd,[1],53.8 nM
same,apparent Kd,[2],60.6 nM
CUCUUGUCAGGAUAUGCUGCUCGUCACGAAAGUGAUGAGUAGCAGAAGGGACAUGAGGAUCACCCAUGUAAAUA,apparent Kd,[1],53.7 nM
same,apparent Kd,[2],17.5 nM
UCGAUGCUAGGAUAUACUAAUACAACUACUGUAGUGUCUUCACAUGAGGAUCACCCAUGUAGAAGGAGCAUAUA,apparent Kd,[1],26.3 nM
same,apparent Kd,[2],20.3 nM
GGCAGCGGACAAGGAUAUAAGACGCAGACCAAAUUAGAAGGUGUCAUCUGGCAAUGCGAAAGCAGACAUGAGGAUCACCCAUGU,apparent Kd,[4],68.8 nM
same,apparent Kd,[3],61.7 nM
GUAGAGUCAGGAUAUACGAGAUCGAUAGAUCAAAGAUCCUUACAUGAGGAUCACCCAUGUAGAAGGGACUCUAC,apparent Kd,[1],37.4 nM
same,apparent Kd,[2],677 nM
UGCGCUGAGGGAGGAUAUGACAUGAGGAUCACCCAUGUGAUAGGUUUCUUGUCAGAAGGCCCGCGUGUACCGAAUUAGGUUCGC,apparent Kd,[1],55.6 nM
same,apparent Kd,[2],404 nM
UCUGCCGCCGUGAGGAUAUGCCCGCGCGCACGCGGGCAGAAGGCACAUGAGGAUCACCCAUGUCCCGCGGUUUU,apparent Kd,[1],17.6 nM
same,apparent Kd,[2],38.1 nM
ACCUCACAUGAGGAUCACCCAUGUCAGGAUAUCUGAUGUAGUCGCGUUCCCGACGCUAAGAGAAGGGACGUUGA,apparent Kd,[1],40.4 nM
same,apparent Kd,[2],35.1 nM
UACAAUCUAUCUGAGGAUAUCAUGAAAAAAACAUGAGGAUCACCCAUGUGCAGGAAAACUGCAUAUGAGAAGGCAGAUAGAUUGG,apparent Kd,[4],736 nM
same,apparent Kd,[3],28.9 nM
UGUUCUAUGUAGAAGGCCCAUAUCUGUAUUUAGGGAGGAUAUACAUGAGGAUCACCCAUGUGUAGAGCUGGUGGACUGGUCAGC,apparent Kd,[1],13.6 nM
same,apparent Kd,[2],38.9 nM
GGGUACAUCGGAGGAUAUCAUGUAAAUACAUGAGGAUCACCCAUGUCGAUGGAGACAUCGGAGAUUGAGAAGGCCGAUCUACCG,apparent Kd,[4],213 nM
same,apparent Kd,[3],9.94 nM
UAUUUUAACUAAGGAUAUCUGUAUUAUGUAGAAACAUGAGGAUCACCCAUGUUCUUGAUAUUAUAGGAGAAGGUAGAUGAAUAA,apparent Kd,[4],6.6 nM
same,apparent Kd,[3],5.72 nM
AUAAUACAUGAGGAUCACCCAUGUAAUUUAACUUGUAAGAUCAAGGAUAUCAGCUCGAUUAGAGCUGAGAAGGUGAUCACAUGU,apparent Kd,[4],154 nM
same,apparent Kd,[3],229 nM
CCGGAAGUAGAGGAUAUCGUAUCGGAUACGAUACGAGAAGGCUAUACAUGAGGAUCACCCAUGUGUCCUACCGG,apparent Kd,[1],24.6 nM
same,apparent Kd,[2],33.3 nM
GUGCCUUGGGAGAAGGUUACUAGCAAAGCUAUUAAAGGAUAUUCAUACCGGAAACGGACAUGAGGAUCACCCAUGUGGCACAAA,apparent Kd,[4],1120 nM
same,apparent Kd,[3],118 nM
UUCUAACGAGGAUAUCGAUGGUGGAACAUGAGGAUCACCCAUGUAUGAGAUAUUGUAGUUCGAGAAGGCGUUCAGU,apparent Kd,[1],42.1 nM
same,apparent Kd,[2],32.5 nM
AAUAAACUCACAGGAUAUAGCAGAUGUCGCGUGAACUUACAGGCGACGAUGCUAGAAGGGUGACCACAUGAGGAUCACCCAUGU,apparent Kd,[4],1200 nM
same,apparent Kd,[3],142 nM
UUACUGAUAUAGAAGGGUAUAUGGGAAUUACAUGAGGAUCACCCAUGUUUUAUAGGAUAUGUAUAUAGUAUUUAAUCAAGUUUA,apparent Kd,[1],34.6 nM
same,apparent Kd,[2],27.1 nM
GGUAUCUCCCGUGAGGAUAUGCGGCGUAGAACAUGAGGAUCACCCAUGUCCUUCGAAUGGGUUACGCAGAAGGCACGACGGUACC,apparent Kd,[4],33.3 nM
same,apparent Kd,[3],18.5 nM
ACUAUACGAGGAUAUGCUGUCAGUACUCAGAGGUUAGUGUGACAUGAGGAUCACCCAUGUAGAAGGCGUUUACU,apparent Kd,[1],40.8 nM
same,apparent Kd,[2],34 nM
GCACCUUUAUUUGAACCGAUACGAACAUGAGGAUCACCCAUGUAGGAUAUGCUUAAAGUUGUGUUGCAGAAGGACAUUUAGUGC,apparent Kd,[1],8.76 nM
same,apparent Kd,[2],8.31 nM
GCGGAACAUGAGGAUCACCCAUGUAUCCGAAAUAUGGACUCACAGGAUAUCCAGAGUUGCCAAUCGGAGAAGGGUGACUCCAGC,apparent Kd,[4],14.4 nM
same,apparent Kd,[3],8.29 nM
UUGGACUACGUAGGAUAUGUAGGAUAUUCCUACAUGAGGAUCACCCAUGUUAGCAUGUAAGUAGGACAGAAGGACGUGGUCCAU,apparent Kd,[4],540 nM
same,apparent Kd,[3],24.9 nM
